Published values pooled from the literature.
Compare with care: the assays were run in different laboratories.

Structure (SMILES)	cell line	read-out	method	concentration	time	measurement	value
C=CC(=O)Nc1cccc(Nc2nc(Nc3ccc(OCCOC)cc3)ncc2F)c1	U2932	cell growth or viability	–	–	48 h	GI50	4.3 µM
COc1cc(/C=N/n2c(C)nc3ccc(C)cc3c2=O)ccc1OCc1ccccc1	LoVo	cell growth or viability	LDH	200 µg/mL	24 h	viability	76.5%
COc1ccc(-c2nc(NN=C3C(=O)Nc4ccc(Br)cc43)c3ccccc3n2)cc1OC	HT-29	cell growth or viability	–	10 µM	–	inhibition	70.8%
CCC1=C[C@@H]2CN(C1)Cc1c([nH]c3ccccc13)[C@@](C(=O)OC)(c1cc3c(cc1OC)N(C)[C@H]1[C@@](O)(C(=O)OC)[C@H](OC(C)=O)[C@]4(CC)C=CCN5CC[C@]31[C@@H]54)C2	LLC-PK1	cell growth or viability	–	–	72 h	IC80	0.011 µM
COc1ccc(-c2ccc(-c3ccc(C(=N)N)nc3)s2)cc1Cl	TK-10	cell growth or viability	–	–	–	GI50	1.9 µM
Cn1c(=O)c(NN=C2C(=O)Nc3ccccc32)nc2ccccc21	HT-29	cell growth or viability	–	30 µM	–	inhibition	73%
CCc1ccc(/C=N/n2c(C)nc3ccc(C)cc3c2=O)s1	LoVo	cell growth or viability	LDH	200 µg/mL	24 h	viability	89.5%
Cc1cc(C)n(C(=S)[S][Au][PH](CCCCCC[PH]([Au][S]C(=S)n2nc(C)cc2C)(c2ccccc2)c2ccccc2)(c2ccccc2)c2ccccc2)n1	TK-10	cell growth or viability	–	–	–	GI50	1.21 µM
C=CC(=O)N1CCC[C@@H](n2nc(-c3ccc(Oc4ccccc4)cc3)c3c(N)ncnc32)C1	U2932	cell growth or viability	–	–	48 h	GI50	5 µM
COc1cc(NCC(=O)Nn2c(C)nc3ccc(Cl)cc3c2=O)cc(OC)c1OC	LoVo	cell growth or viability	LDH	200 µg/mL	24 h	viability	59.5%
COc1cccc(Oc2ccccc2NC(=O)CNC(=O)c2cccc3ccccc23)c1	TK-10	cell growth or viability	SRB	–	48 h	GI50	1.58 µM
CC(C)(O)[C@H]1CC[C@H](Nc2ccc3ncc(-c4cccc(C(F)(F)F)c4)n3n2)CC1	UMUC3	colony formation	–	–	–	EC50	2.2 µM
CCN(CC)CCNC(=O)c1c(C)[nH]c(/C=C2\C(=O)Nc3ccc(F)cc32)c1C	HT-29	cell growth or viability	–	30 µM	–	inhibition	59.5%
